Columns and labels:
Melanocortin receptor 4 [1] = biological target: T1, Melanocortin receptor 4 (Homo sapiens, UniProt P32245); test: Binding affinity against Melanocortin 4 receptor by gamma-MCH displacement.
Method in brief: (§1)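 Competition binding on intact HEK293 cells stably expressing the human receptor, seeded 50000 cells/well 48 h earlier. Lysates were gamma-counted. Ki came from competition curves; mean of duplicate experiments in triplicate.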

Melanocortin receptor 5 [2] = biological target: T2, Melanocortin receptor 5 (Homo sapiens, UniProt P33032); test: Intracellular cAMP accumulation in human Melanocortin 5 receptor functional assay.
Melanocortin receptor 3 [3] = biological target: T3, Melanocortin receptor 3 (Homo sapiens, UniProt P41968); test: Binding affinity against human Melanocortin 3 receptor by gamma-MCH displacement.; method in brief: as §1
Melanocortin receptor 3 [4] = biological target: T3, Melanocortin receptor 3; test: Intracellular cAMP accumulation in human Melanocortin 3 receptor functional assay.
Melanocortin receptor 5 [5] = biological target: T2, Melanocortin receptor 5; test: Binding affinity against human Melanocortin 5 receptor by gamma-MCH displacement.; method in brief: as §1
Melanocortin receptor 4 [6] = biological target: T1, Melanocortin receptor 4; test: Intracellular cAMP accumulation in Melanocortin 4 receptor functional assay.
Melanocortin receptor 3 [7] = biological target: T3, Melanocortin receptor 3; test: Agonist activity against human Melanocortin 3 receptor at 10 uM
Melanocortin receptor 4 [8] = biological target: T1, Melanocortin receptor 4; test: Agonist activity against human Melanocortin 4 receptor at 10 uM
Melanocortin receptor 5 [9] = biological target: T2, Melanocortin receptor 5; test: Agonist activity against human Melanocortin 5 receptor at 10 uM

T1 sequence (P32245 whole entry): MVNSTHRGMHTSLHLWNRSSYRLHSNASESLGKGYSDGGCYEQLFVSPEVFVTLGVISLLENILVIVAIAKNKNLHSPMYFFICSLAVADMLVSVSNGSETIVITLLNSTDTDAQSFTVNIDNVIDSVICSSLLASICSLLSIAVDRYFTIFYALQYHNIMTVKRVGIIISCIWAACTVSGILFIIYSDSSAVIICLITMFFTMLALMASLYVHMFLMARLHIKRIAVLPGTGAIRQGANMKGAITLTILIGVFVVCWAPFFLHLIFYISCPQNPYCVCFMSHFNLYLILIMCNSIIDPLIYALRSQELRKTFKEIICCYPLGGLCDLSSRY
T2 sequence (P33032 whole entry): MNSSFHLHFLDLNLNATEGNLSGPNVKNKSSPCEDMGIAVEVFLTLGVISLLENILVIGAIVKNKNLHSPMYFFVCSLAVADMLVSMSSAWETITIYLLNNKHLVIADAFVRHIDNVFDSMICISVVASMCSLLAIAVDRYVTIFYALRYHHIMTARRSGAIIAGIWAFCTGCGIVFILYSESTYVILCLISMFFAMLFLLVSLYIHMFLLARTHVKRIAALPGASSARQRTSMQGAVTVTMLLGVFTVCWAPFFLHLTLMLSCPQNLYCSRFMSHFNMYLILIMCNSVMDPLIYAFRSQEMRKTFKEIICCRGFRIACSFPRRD
T3 sequence (P41968 whole entry): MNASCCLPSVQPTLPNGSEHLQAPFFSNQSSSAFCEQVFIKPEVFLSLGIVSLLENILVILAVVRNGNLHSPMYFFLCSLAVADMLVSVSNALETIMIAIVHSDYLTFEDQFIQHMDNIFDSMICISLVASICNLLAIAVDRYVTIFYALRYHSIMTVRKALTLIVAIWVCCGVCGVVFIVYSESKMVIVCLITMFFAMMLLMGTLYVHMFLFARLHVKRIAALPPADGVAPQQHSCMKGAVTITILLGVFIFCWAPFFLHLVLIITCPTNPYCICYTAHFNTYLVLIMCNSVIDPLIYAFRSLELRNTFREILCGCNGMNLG

| Compound | Ki (Melanocortin receptor 4 [1]) [nM] | EC50 (Melanocortin receptor 5 [2]) [nM] | Ki (Melanocortin receptor 3 [3]) [nM] | EC50 (Melanocortin receptor 3 [4]) [nM] | Ki (Melanocortin receptor 5 [5]) [nM] | EC50 (Melanocortin receptor 4 [6]) [nM] | Activity (Melanocortin receptor 3 [7]) [%] | Activity (Melanocortin receptor 4 [8]) [%] | Activity (Melanocortin receptor 5 [9]) [%] |
| --- | --- | --- | --- | --- | --- | --- | --- | --- | --- |
| CCCC[C@H](NC(=O)[C@@H](NC(=O)[C@@H](N)Cc1ccc(O)cc1)C(C)C)C(=O)NCC(=O)N[C@@](C)(Cc1ccccc1)C(=O)N[C@@H](Cc1ccccc1)C(=O)N[C@@H](CCCN=C(N)N)C(=O)N[C@H](Cc1ccc2ccccc2c1)C(=O)N[C@@H](CC(=O)O)C(=O)N[C@@H](CCCN=C(N)N)C(=O)N[C@@H](Cc1ccccc1)C(=O)NCC(N)=O | 1300 | 210 | 1400 | 150 | 3300 | 53 | 40 | 80 | 40 |
| CCCC[C@H](NC(=O)[C@@H](NC(=O)[C@@H](N)Cc1ccc(O)cc1)C(C)C)C(=O)N[C@H]1CC(=O)NCCCC[C@H](C(=O)N[C@@H](CCCN=C(N)N)C(=O)N[C@@H](Cc2ccccc2)C(=O)NCC(N)=O)NC(=O)[C@@H](Cc2c[nH]c3ccccc23)NC(=O)[C@H](CCCN=C(N)N)NC(=O)[C@@H](Cc2ccccc2)NC(=O)[C@H](Cc2c[nH]cn2)NC1=O | – | – | – | – | – | – | 100 | 100 | 100 |
